Tested on: MS2 coat protein
Assay: apparent Kd, MS2 coat protein; higher = weaker binding; RNA-MaP array; FMN 200 µM where present
Summary of the method: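 Two titrations, one without ligand and one with constant ligand, were run with SNAP-549-labelled MS2 coat protein from 0.7 or 1.5 nM, doubling to 3 µM. The targets were designs transcribed by stalled E. coli RNA polymerase on Illumina sequencing-chip clusters, in 100 mM Tris-HCl pH 7.5, 80 mM KCl, 4 mM MgCl2, BSA, DTT, yeast tRNA and Tween-20. The apparent Kd is the median of filtered per-cluster binding-curve fits, with green signal normalised to red-channel RNA signal and control-cluster median Fmax.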

[1] = designed as: OFF switch for flavin mononucleotide, no ligand
[2] = ligand present: flavin mononucleotide, designed as: OFF switch for flavin mononucleotide
[3] = designed as: ON switch for flavin mononucleotide, no ligand
[4] = ligand present: flavin mononucleotide, designed as: ON switch for flavin mononucleotide

ACAUAGUGAGGAUAUGCUGCUCGUCACUUGCGUGAUGAGUAGCAGAAGGCACAUGAGGAUCACCCAUGUAAAGA
apparent Kd [1]: 42.3 nM
apparent Kd [2]: 63.7 nM

UCUGUAGGAAUACAGACGAAGUGGCCAGAAGGUGAAUGCCACAUGAGGAUCACCCAUGUUUCGAUCAAGGAUAUGGUUUCUCAC
apparent Kd [3]: 312 nM
apparent Kd [4]: 79.8 nM

GAAUGUCGGGUAGGAUAUGACGUGCCACGGAGGUCAGAAGGGCCGCGACAUGAGGAUCACCCAUGUACUGUAUUCCUUUUUCAA
apparent Kd [1]: 24.3 nM
apparent Kd [2]: 67.4 nM

UUGGACGGCGUAGGAUAUGUAGGAUAUUCCUACAUGAGGAUCACCCAUGUUGACAUGGAAGAAGGACAGAAGGACGAUGUCCAU
apparent Kd [3]: 303 nM
apparent Kd [4]: 4.94 nM

CGAGUCAUAGCUCCUUAGCCAGCCAGAAGGGUCUACAUGAGGAUCACCCAUGUGGUCUCGAAGGGACAGGAUAUGGAGGGCGUA
apparent Kd [1]: 5.39 nM
apparent Kd [2]: 7.36 nM

GUGCUUAUCGAAGGAUAUGGUUACAUGAGGAUCACCCAUGUUAUGCUUGGUUACUUGUUUAGUUUCCAGAAGGUCGAUUAGUUG
apparent Kd [1]: 75.5 nM
apparent Kd [2]: 170 nM

AAGGGCGUGAUAACGCUCAUUAAAACAUGAGGAUCACCCAUGUAGGAUAUCCUACCGAAAUGGUAGGAGAAGGACAAGCAAUGA
apparent Kd [1]: 21.9 nM
apparent Kd [2]: 20.8 nM

CGGUUAUAUCGAGGAUAUAAGUCUAGGACAUGAGGAUCACCCAUGUAUGUCUUAGAAGGCGAUAUAACCAGCCUGUUACAGGCA
apparent Kd [3]: 29.3 nM
apparent Kd [4]: 6.32 nM

GCUUGUGAAGGAUAUACUGGCGGCGUGCGCUCGGCGCGCGCACAUGAGGAUCACCCAUGUAGAAGGUCAGGCGU
apparent Kd [1]: 13.8 nM
apparent Kd [2]: 12.5 nM

UUGGCAUCGUAGAAGGGUGACAUGAGGAUCACCCAUGUGACGAUAUUUCUCGAGAUAUGUCGUCCACAGGAUAUACGAGCGAAC
apparent Kd [3]: 72.3 nM
apparent Kd [4]: 42.4 nM

AUAGCUCCCUAGAAGGGCCAACCAGUAUUCCAUCAGGUAUUUGCGGUAGGUAGGAUAUGGGACAUGAGGAUCACCCAUGUGUAG
apparent Kd [3]: 35.8 nM
apparent Kd [4]: 25.8 nM

CGUUAAUAUCGAGGAUAUGUCUAGACACAUGAGGAUCACCCAUGUAUGUGUAUAGAAGGCGAUAUUAACAGCAUGUUACAUGCG
apparent Kd [3]: 38.3 nM
apparent Kd [4]: 16.7 nM

GGUCCAACAUGAGGAUAUGGCACCUUAUUGGUGCCAGAAGGCAUGUCUAUAGACAUGAGGAUCACCCAUGUAAUAAAUUGGACC
apparent Kd [3]: 689 nM
apparent Kd [4]: 47.8 nM

CGCUAAUAAUUAAUAUUAAUUGUACAGGAUAUGUUACAUGAGGAUCACCCAUGUAUUGGGUUUAAACAGAAGGGUAUAUUAGCG
apparent Kd [1]: 191 nM
apparent Kd [2]: 81.4 nM

UACCUACAUGAGGAUCACCCAUGUCAGGAUAUGUGCUGAGACGACAUCGACUUUCAGCGUAGAAGGGACCAGGG
apparent Kd [1]: 24.4 nM
apparent Kd [2]: 46.5 nM

ACCUGCCGUGGCACGGUAGUACCGGAGGAUAUCCGCGUCGGUCAUGACAUGAGGAUCACCCAUGUGGAGAAGGCUGGUUUGUCC
apparent Kd [1]: 11.9 nM
apparent Kd [2]: 24.8 nM

GGACAGUGUCGUUAUCCGUAGCGAACAUGAGGAUCACCCAUGUAGGAUAUGUUAUUAAACUAAUAACAGAAGGACGUUGGUCUC
apparent Kd [1]: 24.8 nM
apparent Kd [2]: 125 nM

AUAAUGUAAGGAUAUCAGUCGUAAUUAAUUUAAUUAUCGACUGAGAAGGUACAUGAGGAUCACCCAUGUGGUCA
apparent Kd [1]: 916 nM
apparent Kd [2]: 102 nM

CAGGAUAGAGGAUAUACAUAGAUACAGAUUCAUGUGAUCCUACAUGAGGAUCACCCAUGUAGAAGGCUAACCUG
apparent Kd [1]: 288 nM
apparent Kd [2]: 82.2 nM

AUCAGCUCGUCAGGAUAUACGUCACUGCGUCAGCAGUGUGGUAAGAUAACAUGAGGAUCACCCAUGUAGAAGGGACGAGCUGAU
apparent Kd [1]: 7.29 nM
apparent Kd [2]: 13.1 nM

GGAUGACAAAGUCAUCCAAUACGAACAUGAGGAUCACCCAUGUAGGAUAUGCUACUCAAAGAGUAGCAGAAGGACAUGUGCCUU
apparent Kd [1]: 33.8 nM
apparent Kd [2]: 252 nM

AAUAUGUUGCAGAAGGUUAUAUUUAUUUAGUACCUCAUGACAUGAGGAUCACCCAUGUUAAUGUUGAAGGAUAUGCAAUAUAUU
apparent Kd [1]: 14.1 nM
apparent Kd [2]: 13.6 nM

AUAUCUUGUCGAGGAUAUGUUGUAUUGAUCUGAAAACAUGAGGAUCACCCAUGUAUACGGUGGGAACAGAAGGUGAAUGUAGAA
apparent Kd [1]: 574 nM
apparent Kd [2]: 715 nM

AGCUGACGAGGAUAUACAUGAGGAUCACCCAUGUUGGUCAAGCGACGAUAGUCGCAAUGUAGAAGGUGUCAGCU
apparent Kd [1]: 138 nM
apparent Kd [2]: 565 nM

AUAACGUCAGGAUAUUUCCAGAGGGUCAUAGGACCCAUUGGAAAGAAGGGACAUGAGGAUCACCCAUGUCGGUG
apparent Kd [1]: 136 nM
apparent Kd [2]: 391 nM

UUGGACGUCGUAGGAUAUGUAGGAUAUUCCUACAUGAGGAUCACCCAUGUUGACAUGGAAGAAGCACAGAAGGACGAUGUCCAU
apparent Kd [3]: 150 nM
apparent Kd [4]: 6.6 nM

AAACAACGUCAGAAGGCCGAUGGAUUUGACCACGGAGGAUAUGACAUGAGGAUCACCCAUGUGAUGCUUCUAACCCGCUGGGCC
apparent Kd [1]: 31.3 nM
apparent Kd [2]: 289 nM

AUUUUGUCAGGAUAUGAGUAGUAGGACGAAAGUGUUAUUAUUUAGAAGGGACAUGAGGAUCACCCAUGUUUUCC
apparent Kd [1]: 12.7 nM
apparent Kd [2]: 16.7 nM

GUUUUCGCAUGAGGAUAUGCUCGCAUUUCAAGAGCAGAAGGUAUGUCUUUAGACAUGAGGAUCACCCAUGUAUUUAUCAUUGAA
apparent Kd [3]: 101 nM
apparent Kd [4]: 26.2 nM

AAUUGAAACGUAGGAUAUCGCUAUAAAUUAACACGAGAAGGACGUACAUGAGGAUCACCCAUGUUAAAUGGUGUAGUUUAGUUG
apparent Kd [1]: 32.8 nM
apparent Kd [2]: 95.5 nM

AUUGUUAAGGUAGGAUAUAGUAAAAUGAUUUAAUUAGAAGGAUCUCACAUGAGGAUCACCCAUGUAAGAGGAUCACCCAUGUAU
apparent Kd [1]: 12.9 nM
apparent Kd [2]: 9.73 nM

GGAUUUCCUGAGGAUAUUGCAUCACCUGAUUUAUAAGAAGGCAGAACAUGAGGAUCACCCAUGUGGGUAUUCGG
apparent Kd [1]: 27.6 nM
apparent Kd [2]: 37.4 nM

CACAGGGAUUCAGGAUAUAUUAGCCGAGGCCGCGUAGAAGGGAAAUCCUGACAUGAGGAUCACCCAUGUUAACCCACUUUUCAU
apparent Kd [3]: 28.1 nM
apparent Kd [4]: 28.4 nM

GUCAACUCGUGAGGAUAUACAACACUGCUUCGGCAGUGUAUUAAGAUCACAUGAGGAUCACCCAUGUAGAAGGCACGAGCUGAU
apparent Kd [1]: 14.4 nM
apparent Kd [2]: 214 nM

GAGUGACAUGAGGAUCACCCAUGUGAGGAUAUCGGACGGACCAAAUUAACAAUAUUUGCGAGAAGGCACAUCGG
apparent Kd [1]: 88.5 nM
apparent Kd [2]: 130 nM

UAAAUACAUGAGGAUCACCCAUGUCAAAAGACAUGAGGAUAUGUACAGACUUCGGUCUGUACAGAAGGCAUGAAUA
apparent Kd [3]: 652 nM
apparent Kd [4]: 46.7 nM

AAUUAUUUACAGAAGGAGUUAAAAGGAGUAUUACUAGGAUAUGUUCACAUGAGGAUCACCCAUGUCAUAUUGGGAUUUAUUUUU
apparent Kd [1]: 22.5 nM
apparent Kd [2]: 22.6 nM

GGAUCCUGGGUCAGGAUAUGCUGACAGCUUUGUCAGCAGAAGGGACAUGAGGAUCACCCAUGUGCUCGGUUUUG
apparent Kd [1]: 10.1 nM
apparent Kd [2]: 18.1 nM

ACCAUUUACUAAUUAUCUAUACAUGAGGAUCACCCAUGUUAUGAGGAUAUCAUCGUGAAACACGAUGAGAAGGUAUAGCAUUCG
apparent Kd [1]: 18.1 nM
apparent Kd [2]: 22.1 nM

GAUCUACAUGAGGAUCACCCAUGUAAGGAUAUCGUCACUGGAGCUUCGGCUCCAGUGACGAGAAGGUACAAUUA
apparent Kd [1]: 28.8 nM
apparent Kd [2]: 32.1 nM

GGGUACAUCGGAGGAUAUCAUGUAAAUACAUGAGGAUCACCCAUGUCGAUGGAGACCUCGGAGAUUGAGAAGGCCGAUGUACCG
apparent Kd [3]: 694 nM
apparent Kd [4]: 201 nM

UCGUCGCUAGGAGGAUAUACAUGAUCUCACACAUGUACCGCUCACGCCACAUGAGGAUCACCCAUGUAGAAGGCCUAGAGAGGU
apparent Kd [1]: 26.5 nM
apparent Kd [2]: 56.4 nM

AAGAAACAUGAGGAUCACCCAUGUGAGGAUAUACGAUGCUAAGCGUAAGCUUAGUAUCGUAGAAGGCACAAAGG
apparent Kd [1]: 131 nM
apparent Kd [2]: 311 nM

AAGAAACAUGAGGAUCACCCAUGUGAGGAUAUGAUGCGAAUUAUGUAUGUAGUAAGCAUCAGAAGGCACAAAGG
apparent Kd [1]: 127 nM
apparent Kd [2]: 203 nM

AAUGUGUCAGGAUAUUGUUAGUUUAGUUGUUUGUAUUAGUUCGAGAAGGGACAUGAGGAUCACCCAUGUUGUAA
apparent Kd [1]: 40.1 nM
apparent Kd [2]: 31.9 nM

UGUUGUAUUACAGGAUAUCUAGUAUUUUAAUUUAGAGAAGGGUAUUCACAUGAGGAUCACCCAUGUAUAUACGAGGAAGUUGUG
apparent Kd [3]: 51.3 nM
apparent Kd [4]: 61.6 nM

CGUGAACGGACGCACUGUUUCCACAUGAGGAUCACCCAUGUGAAGGAUAUGACUGGCGCCACUUGUUAGAAGGUCACUGGGCGA
apparent Kd [1]: 39.8 nM
apparent Kd [2]: 71.1 nM

CGAUAGGACAGAGGAUAUACACAUGAGGAUCACCCAUGUGAUUUCAACGCGAAAGCGCCAAACAUGUAGAAGGCUGUCCUAUCG
apparent Kd [1]: 25.9 nM
apparent Kd [2]: 16.4 nM

— the EternaBench riboswitch data
